ChEMBL document CHEMBL4138161, “Discovery of simplified sampangine derivatives as novel fungal biofilm inhibitors” (Eur J Med Chem, 2018)
Values after ≈ are worked out from the molar mass of the structure shown. Active and inactive are the calls of the source. No cut-off for these calls is given here.

Test system: Candida albicans
Assay: Antifungal activity against Candida albicans SC5314 after 24 hrs by spectrophotometric analysis
Assay type: functional
Settings: SC5314, 24 h
In short: (§1)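 Broth microdilution in RPMI 1640, inoculum 5×10^3 CFU/mL, compounds from 6.4 mg/mL DMSO stocks, 35 ℃ for 24 h. Growth read as OD600; MIC80 taken as lowest concentration giving 80% growth inhibition. Triplicate.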

Compound | MIC80
Cc1cnc2c(c1C)C(=O)c1sc([N+](=O)[O-])cc1C2=O | 0.25 µg/mL (≈ 0.867 µM)
OC(Cn1cncn1)(Cn1cncn1)c1ccc(F)cc1F [FLUCONAZOLE] | 0.25 µg/mL (≈ 0.816 µM)
Cc1cnc2c(c1)C(=O)c1sc([N+](=O)[O-])cc1C2=O | 0.5 µg/mL (≈ 1.82 µM)
Cc1ccnc2c1C(=O)C1=C(OC(C)(C)C1)C2=O | > 64 µg/mL
CC(C)(C)OC(=O)N1CCC(c2ccnc3c2C(=O)c2sc([N+](=O)[O-])cc2C3=O)CC1 | 32 µg/mL (≈ 72.2 µM)
CCCCc1ccnc2c1C(=O)c1sc([N+](=O)[O-])cc1C2=O | 1 µg/mL (≈ 3.16 µM)
CN(C)c1ccc(-c2ccnc3c2C(=O)c2sc([N+](=O)[O-])cc2C3=O)cc1 | 32 µg/mL (≈ 84.3 µM)
O=C1c2cc([N+](=O)[O-])sc2C(=O)c2c(C(Br)Br)ccnc21 | 32 µg/mL (≈ 74.1 µM)
Cc1cc[n+]([O-])c2c1C(=O)c1sc([N+](=O)[O-])cc1C2=O | 8 µg/mL (≈ 27.6 µM)

Test system: Candida parapsilosis
Assay: Antifungal activity against Candida parapsilosis 22019 after 24 hrs by spectrophotometric analysis
Assay type: functional
Settings: Lodderomyces parapsilosis, 22019, 24 h
In short: as §1

Compound | MIC80
Cc1cnc2c(c1C)C(=O)c1sc([N+](=O)[O-])cc1C2=O | 0.5 µg/mL (≈ 1.73 µM)
OC(Cn1cncn1)(Cn1cncn1)c1ccc(F)cc1F [FLUCONAZOLE] | 2 µg/mL (≈ 6.53 µM)
Cc1cnc2c(c1)C(=O)c1sc([N+](=O)[O-])cc1C2=O | 1 µg/mL (≈ 3.65 µM)
Cc1ccnc2c1C(=O)C1=C(OC(C)(C)C1)C2=O | > 64 µg/mL
CC(C)(C)OC(=O)N1CCC(c2ccnc3c2C(=O)c2sc([N+](=O)[O-])cc2C3=O)CC1 | > 64 µg/mL
CCCCc1ccnc2c1C(=O)c1sc([N+](=O)[O-])cc1C2=O | 1 µg/mL (≈ 3.16 µM)
CN(C)c1ccc(-c2ccnc3c2C(=O)c2sc([N+](=O)[O-])cc2C3=O)cc1 | 32 µg/mL (≈ 84.3 µM)
O=C1c2cc([N+](=O)[O-])sc2C(=O)c2c(C(Br)Br)ccnc21 | 32 µg/mL (≈ 74.1 µM)
Cc1cc[n+]([O-])c2c1C(=O)c1sc([N+](=O)[O-])cc1C2=O | 32 µg/mL (≈ 110 µM)

Test system: Nakaseomyces glabratus
Assay: Antifungal activity against Candida glabrata 537 after 24 hrs by spectrophotometric analysis
Assay type: functional
Settings: Nakaseomyces glabratus, 537, 24 h
In short: as §1

Compound | MIC80
Cc1cnc2c(c1C)C(=O)c1sc([N+](=O)[O-])cc1C2=O | 1 µg/mL (≈ 3.47 µM)
OC(Cn1cncn1)(Cn1cncn1)c1ccc(F)cc1F [FLUCONAZOLE] | 2 µg/mL (≈ 6.53 µM)
Cc1cnc2c(c1)C(=O)c1sc([N+](=O)[O-])cc1C2=O | 1 µg/mL (≈ 3.65 µM)
Cc1ccnc2c1C(=O)C1=C(OC(C)(C)C1)C2=O | 16 µg/mL (≈ 65.8 µM)
CC(C)(C)OC(=O)N1CCC(c2ccnc3c2C(=O)c2sc([N+](=O)[O-])cc2C3=O)CC1 | > 64 µg/mL
CCCCc1ccnc2c1C(=O)c1sc([N+](=O)[O-])cc1C2=O | 4 µg/mL (≈ 12.6 µM)
CN(C)c1ccc(-c2ccnc3c2C(=O)c2sc([N+](=O)[O-])cc2C3=O)cc1 | > 64 µg/mL
O=C1c2cc([N+](=O)[O-])sc2C(=O)c2c(C(Br)Br)ccnc21 | 16 µg/mL (≈ 37 µM)
Cc1cc[n+]([O-])c2c1C(=O)c1sc([N+](=O)[O-])cc1C2=O | 64 µg/mL (≈ 220 µM)

Test system: Cryptococcus neoformans
Assay: Antifungal activity against Cryptococcus neoformans 32609 after 24 hrs by spectrophotometric analysis
Assay type: functional
Settings: Cryptococcus neoformans, 32609, 24 h
In short: as §1

Compound | MIC80
Cc1cnc2c(c1C)C(=O)c1sc([N+](=O)[O-])cc1C2=O | 0.5 µg/mL (≈ 1.73 µM)
OC(Cn1cncn1)(Cn1cncn1)c1ccc(F)cc1F [FLUCONAZOLE] | 1 µg/mL (≈ 3.27 µM)
Cc1cnc2c(c1)C(=O)c1sc([N+](=O)[O-])cc1C2=O | 0.5 µg/mL (≈ 1.82 µM)
Cc1ccnc2c1C(=O)C1=C(OC(C)(C)C1)C2=O | > 64 µg/mL
CC(C)(C)OC(=O)N1CCC(c2ccnc3c2C(=O)c2sc([N+](=O)[O-])cc2C3=O)CC1 | 8 µg/mL (≈ 18 µM)
CCCCc1ccnc2c1C(=O)c1sc([N+](=O)[O-])cc1C2=O | 0.5 µg/mL (≈ 1.58 µM)
CN(C)c1ccc(-c2ccnc3c2C(=O)c2sc([N+](=O)[O-])cc2C3=O)cc1 | 16 µg/mL (≈ 42.2 µM)
O=C1c2cc([N+](=O)[O-])sc2C(=O)c2c(C(Br)Br)ccnc21 | 32 µg/mL (≈ 74.1 µM)
Cc1cc[n+]([O-])c2c1C(=O)c1sc([N+](=O)[O-])cc1C2=O | 4 µg/mL (≈ 13.8 µM)

Test system: Aspergillus fumigatus
Assay: Antifungal activity against Aspergillus fumigatus 07544 after 24 hrs by spectrophotometric analysis
Assay type: functional
Settings: Aspergillus fumigatus, 07544, 24 h
In short: as §1

Compound | MIC80
Cc1cnc2c(c1C)C(=O)c1sc([N+](=O)[O-])cc1C2=O | 1 µg/mL (≈ 3.47 µM)
OC(Cn1cncn1)(Cn1cncn1)c1ccc(F)cc1F [FLUCONAZOLE] | > 64 µg/mL
Cc1cnc2c(c1)C(=O)c1sc([N+](=O)[O-])cc1C2=O | 2 µg/mL (≈ 7.29 µM)
Cc1ccnc2c1C(=O)C1=C(OC(C)(C)C1)C2=O | 64 µg/mL (≈ 263 µM)
CC(C)(C)OC(=O)N1CCC(c2ccnc3c2C(=O)c2sc([N+](=O)[O-])cc2C3=O)CC1 | > 64 µg/mL
CCCCc1ccnc2c1C(=O)c1sc([N+](=O)[O-])cc1C2=O | 64 µg/mL (≈ 202 µM)
CN(C)c1ccc(-c2ccnc3c2C(=O)c2sc([N+](=O)[O-])cc2C3=O)cc1 | > 64 µg/mL
O=C1c2cc([N+](=O)[O-])sc2C(=O)c2c(C(Br)Br)ccnc21 | 64 µg/mL (≈ 148 µM)
Cc1cc[n+]([O-])c2c1C(=O)c1sc([N+](=O)[O-])cc1C2=O | > 64 µg/mL

Test system: Trichophyton rubrum
Assay: Antifungal activity against Trichophyton rubrum Cmccftla after 24 hrs by spectrophotometric analysis
Assay type: functional
Settings: not given
In short: as §1

Compound | MIC80
Cc1cnc2c(c1C)C(=O)c1sc([N+](=O)[O-])cc1C2=O | 0.5 µg/mL (≈ 1.73 µM)
OC(Cn1cncn1)(Cn1cncn1)c1ccc(F)cc1F [FLUCONAZOLE] | 4 µg/mL (≈ 13.1 µM)
Cc1cnc2c(c1)C(=O)c1sc([N+](=O)[O-])cc1C2=O | 1 µg/mL (≈ 3.65 µM)
Cc1ccnc2c1C(=O)C1=C(OC(C)(C)C1)C2=O | 64 µg/mL (≈ 263 µM)
CC(C)(C)OC(=O)N1CCC(c2ccnc3c2C(=O)c2sc([N+](=O)[O-])cc2C3=O)CC1 | 8 µg/mL (≈ 18 µM)
CCCCc1ccnc2c1C(=O)c1sc([N+](=O)[O-])cc1C2=O | 4 µg/mL (≈ 12.6 µM)
CN(C)c1ccc(-c2ccnc3c2C(=O)c2sc([N+](=O)[O-])cc2C3=O)cc1 | 4 µg/mL (≈ 10.5 µM)
O=C1c2cc([N+](=O)[O-])sc2C(=O)c2c(C(Br)Br)ccnc21 | 32 µg/mL (≈ 74.1 µM)
Cc1cc[n+]([O-])c2c1C(=O)c1sc([N+](=O)[O-])cc1C2=O | 8 µg/mL (≈ 27.6 µM)

Test system: Nannizzia gypsea
Assay: Antifungal activity against Microsporum gypseum Cmccfmza after 24 hrs by spectrophotometric analysis
Assay type: functional
Settings: not given
In short: as §1

Compound | MIC80
Cc1cnc2c(c1C)C(=O)c1sc([N+](=O)[O-])cc1C2=O | 1 µg/mL (≈ 3.47 µM)
OC(Cn1cncn1)(Cn1cncn1)c1ccc(F)cc1F [FLUCONAZOLE] | 32 µg/mL (≈ 104 µM)
Cc1cnc2c(c1)C(=O)c1sc([N+](=O)[O-])cc1C2=O | 0.5 µg/mL (≈ 1.82 µM)
Cc1ccnc2c1C(=O)C1=C(OC(C)(C)C1)C2=O | > 64 µg/mL
CC(C)(C)OC(=O)N1CCC(c2ccnc3c2C(=O)c2sc([N+](=O)[O-])cc2C3=O)CC1 | 16 µg/mL (≈ 36.1 µM)
CCCCc1ccnc2c1C(=O)c1sc([N+](=O)[O-])cc1C2=O | 2 µg/mL (≈ 6.32 µM)
CN(C)c1ccc(-c2ccnc3c2C(=O)c2sc([N+](=O)[O-])cc2C3=O)cc1 | 16 µg/mL (≈ 42.2 µM)
O=C1c2cc([N+](=O)[O-])sc2C(=O)c2c(C(Br)Br)ccnc21 | 16 µg/mL (≈ 37 µM)
Cc1cc[n+]([O-])c2c1C(=O)c1sc([N+](=O)[O-])cc1C2=O | 4 µg/mL (≈ 13.8 µM)

Test system: Candida albicans
Assay: Antifungal activity against Candida albicans SC5314 after 48 hrs by spectrophotometric analysis
Assay type: functional
Settings: SC5314, 48 h

Compound | MIC80
Cc1cnc2c(c1C)C(=O)c1sc([N+](=O)[O-])cc1C2=O | 4 µg/mL (≈ 13.9 µM)
Cc1cnc2c(c1)C(=O)c1sc([N+](=O)[O-])cc1C2=O | 0.5 µg/mL (≈ 1.82 µM)

Test system: Candida albicans
Assay: Antifungal activity against fluconazole-resistant Candida albicans clinical isolate 032 after 24 hrs by spectrophotometric analysis
Assay type: functional
Settings: isolate 032, 24 h
In short: (§2)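 Broth microdilution (MIC80) against fluconazole-resistant clinical C. albicans isolates from a Shanghai hospital. Strains were grown in YPD at 30 ℃. Compounds came from 6.4 mg/mL DMSO stocks and were tested over a concentration series on 5×10^3 CFU/mL inoculum in RPMI 1640 at 35 ℃ for 24 h. OD600 was read; MIC80 is the lowest concentration giving 80% growth inhibition. Done in triplicate.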

Compound | MIC80
OC(Cn1cncn1)(Cn1cncn1)c1ccc(F)cc1F [FLUCONAZOLE] | > 64 µg/mL

Test system: Candida albicans
Assay: Antifungal activity against fluconazole-resistant Candida albicans clinical isolate 1010 after 24 hrs by spectrophotometric analysis
Assay type: functional
Settings: isolate 1010, 24 h
In short: as §2

Compound | MIC80
OC(Cn1cncn1)(Cn1cncn1)c1ccc(F)cc1F [FLUCONAZOLE] | > 64 µg/mL

Test system: Candida albicans
Assay: Antifungal activity against fluconazole-resistant Candida albicans isolate J38 clinical isolate after 24 hrs by spectrophotometric analysis
Assay type: functional
Settings: isolate J38, 24 h
In short: as §2

Compound | MIC80
OC(Cn1cncn1)(Cn1cncn1)c1ccc(F)cc1F [FLUCONAZOLE] | > 64 µg/mL

Test system: Candida albicans
Assay: Antifungal activity against fluconazole-resistant Candida albicans isolate Chang7 clinical isolate after 24 hrs by spectrophotometric analysis
Assay type: functional
Settings: isolate Chang7, 24 h
In short: as §2

Compound | MIC80
OC(Cn1cncn1)(Cn1cncn1)c1ccc(F)cc1F [FLUCONAZOLE] | 2 µg/mL (≈ 6.53 µM)

Test system: Candida albicans
Assay: Antifungal activity against fluconazole-resistant Candida albicans clinical isolate 103 after 24 hrs by spectrophotometric analysis
Assay type: functional
Settings: isolate 103, 24 h
In short: as §2

Compound | MIC80
OC(Cn1cncn1)(Cn1cncn1)c1ccc(F)cc1F [FLUCONAZOLE] | > 64 µg/mL

Test system: Candida albicans
Assay: Antibiofilm activity against Candida albicans SC5314 assessed inhibition of yeast-to-hypha morphological transition at 0.5 ug/ml after 3 hrs
Assay type: functional, organism-based
Settings: not given
In short: (§3)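 Yeast-to-hypha transition in YPD with 10% (v/v) FBS across compound concentrations; cell morphology photographed after 3 h at 37°C.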

Compound | Activity
Cc1cnc2c(c1C)C(=O)c1sc([N+](=O)[O-])cc1C2=O | Active
Cc1cnc2c(c1)C(=O)c1sc([N+](=O)[O-])cc1C2=O | Active

Test system: Candida albicans
Assay: Antifungal activity against Candida albicans infected in Sprague-Dawley rat vaginal infection model assessed as reduction in vaginal fungal burden at 1 mg/kg, administered intravaginally on day 1 to day 3 post fungal inoculation measured on day 4
Assay type: functional, organism-based
Settings: not given
In short: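 Ovariectomized rats inoculated intravaginally with 0.1 mL of 1×10^7 CFU/mL C. albicans on days 10, 11 and 12 after surgery. Compound in saline with 1% DMSO (2, 4, 8 mg/mL) given intravaginally on days 1–3 post-inoculation. On day 4, 100 µL vaginal fluid plated on chloramphenicol SDA agar for CFU counts.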

Compound | Activity
OC(Cn1cncn1)(Cn1cncn1)c1ccc(F)cc1F [FLUCONAZOLE] | Active

Test system: Candida albicans
Assay: Antibiofilm activity against Candida albicans SC5314 assessed inhibition of yeast-to-hypha morphological transition at 0.2 to 2 ug/ml after 3 hrs
Assay type: functional, organism-based
Settings: not given
In short: as §3

Compound | inhibition
Cc1cnc2c(c1C)C(=O)c1sc([N+](=O)[O-])cc1C2=O | inactive
Cc1cnc2c(c1)C(=O)c1sc([N+](=O)[O-])cc1C2=O | inactive

Test system: Candida albicans
Assay: Antibiofilm activity against Candida albicans assessed inhibition of biofilm formation at 1024 ug/ml
Assay type: functional
Settings: not given

Compound | inhibition at 1024 µg/mL
OC(Cn1cncn1)(Cn1cncn1)c1ccc(F)cc1F [FLUCONAZOLE] | 60%
